{"source": "ChEMBL document CHEMBL1145421", "about": "“Discovery of novel antitumor antimitotic agents that also reverse tumor resistance” (J Med Chem, 2007)", "key": {"NCI/ADR": {"test_system": "NCI/ADR", "experiment": "Inhibition of P-glycoprotein activity assessed as increase in accumulation of [3H]vinblastine in NCI/ADR cells", "assay_type": "cell-based", "conditions": "Homo sapiens"}, "[1]": {"experiment": "Cytotoxicity against human T24 cells after 48 hrs by SRB binding assay", "assay_type": "cell-based", "conditions": "T-24, 48 h"}, "MCF7": {"test_system": "MCF7", "experiment": "Cytotoxicity against human MCF7 cells after 48 hrs by SRB binding assay", "assay_type": "functional, cell-based", "conditions": "MCF7, 48 h", "procedure,_shortened": "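Drug-sensitive MCF-7 cells seeded at ~15% confluency and allowed 24 h recovery. Exposed 48 h to graded concentrations. Survival measured by SRB binding as % decrease versus ethanol-vehicle controls, mean of triplicate wells.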"}, "[2]": {"experiment": "Cytotoxicity against MRP1 overexpressing human MCF7/VP cells after 48 hrs by SRB binding assay", "assay_type": "functional, cell-based", "procedure,_shortened": "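MCF-7/VP (MRP1-expressing, Pgp-negative) cells seeded at ~15% confluency and allowed 24 h to attach. Exposed 48 h to graded concentrations without vincristine. Survival measured by SRB binding versus ethanol controls.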"}, "[3]": {"experiment": "Cytotoxicity against Pgp overexpressing human NCI/ADR cells after 48 hrs by SRB binding assay", "assay_type": "functional, cell-based", "conditions": "NCI/ADR-RES", "procedure,_shortened": "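NCI/ADR (Pgp-overexpressing) cells seeded at ~15% confluency and allowed 24 h to attach. Exposed 48 h to graded concentrations, as solubility allowed, without vinblastine. Survival measured by sulforhodamine B binding as % decrease in SRB binding versus ethanol-vehicle controls, mean of three wells per condition.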"}}, "data": [{"smiles": "COc1ccccc1CCc1cn(Cc2ccccc2)c2nc(N)nc(C)c12", "values": [{"measurement": "Activity", "setting": "NCI/ADR", "value": "Dose-dependent effect"}, {"measurement": "IC50", "setting": "[1]", "value": 2.5, "unit": "µM"}, {"measurement": "IC50", "setting": "MCF7", "value": 2.3, "unit": "µM"}, {"measurement": "IC50", "setting": "[2]", "value": 2.6, "unit": "µM"}, {"measurement": "IC50", "setting": "[3]", "value": 2.7, "unit": "µM"}]}]}
